# Experimental data as given in paper PMC3447631 (Chemistry & biology, 2012).
# Experiments:
# PPARγ = type: cell-based; details: PPRE-Luc, HeLa
# Procedure, shortened: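 HeLa cells were co-transfected with a PPRE-Luc reporter, with or without a PPARγ expression vector, then treated with test compound. Read-out was luciferase activity; mean ± SE, n=3.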
# HNF4α DNA binding = target: T1, HNF4α DNA binding (Homo sapiens, UniProt P41235); test: HNF4α DNA binding, HNF TransAM ELISA on HepG2 nuclear extracts; type: cell-based; details: HepG2 incubated overnight with compound
# T1 sequence (P41235 1-474): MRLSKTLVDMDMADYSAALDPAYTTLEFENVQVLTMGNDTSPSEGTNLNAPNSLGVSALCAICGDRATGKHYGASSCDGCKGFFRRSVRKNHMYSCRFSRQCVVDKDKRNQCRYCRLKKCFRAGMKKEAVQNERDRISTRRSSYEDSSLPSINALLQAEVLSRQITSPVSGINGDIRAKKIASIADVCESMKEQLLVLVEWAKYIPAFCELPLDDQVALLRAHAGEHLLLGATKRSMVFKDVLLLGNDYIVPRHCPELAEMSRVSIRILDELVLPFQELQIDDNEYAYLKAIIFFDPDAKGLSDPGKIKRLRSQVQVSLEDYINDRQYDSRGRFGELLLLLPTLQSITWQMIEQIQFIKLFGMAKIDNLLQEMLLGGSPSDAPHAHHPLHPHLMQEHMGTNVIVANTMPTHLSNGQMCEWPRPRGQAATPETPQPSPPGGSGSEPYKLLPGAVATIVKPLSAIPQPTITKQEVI
# Procedure, shortened: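 HepG2 cells were incubated overnight with test compound. Nuclear protein extracts (5μg) were added to wells bearing an oligonucleotide with an HNF4α binding site. Bound HNF4α was detected with an anti-HNF4α antibody (ELISA). Mean ± SD, n=3 biological replicates; Student's t-test.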
# full-length HNF4α = full-length HNF4α (Rattus norvegicus, UniProt P22449); test: Direct binding by quenching of HNF4α aromatic amino acid fluorescence; details: Hill equation analysis
# p57Kip2 expression = test: Kip2 mRNA in T6PNE cells; type: cell-based, human
# Procedure, shortened: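 Kip2 mRNA in T6PNE cells measured by Q-PCR, normalized to 18s rRNA. Treated and DMSO vehicle cells were compared by Student's t-test.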
# [1] = system: endogenous insulin promoter; test: Endogenous insulin mRNA; type: cell-based, human; details: for effect on endogenous insulin expression / insulin promoter activity: T6PNE cells; for effect of fatty acid on insulin gene expression (quantitative RT-PCR): T6PNE, 1μM tamoxifen, 48 hours
# Procedure, shortened: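 Q-PCR of endogenous insulin mRNA in T6PNE cells after 48 h exposure to test compound across a concentration series. For fatty acids, cells got 1μM tamoxifen plus fatty acid or DMSO vehicle for 48 hours before RNA harvest. Insulin mRNA was normalized to GAPDH or 18S rRNA; mean ± SE, n=3.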
# HNF4α = target: T2, HNF4α (Homo sapiens, UniProt P41235); test: DARTS assay in HepG2 cells; type: binding; details: HepG2, 20μM, 24hr, subtilisin
# T2 sequence (P41235 1-474): T1 sequence (P41235 1-474)
# Procedure, shortened: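 DARTS: HepG2 cells were treated with DMSO or test compound at 20μM for 24hr. Read-out is the ligand-induced change in HNF4α sensitivity to proteolysis.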
# [2] = system: modified estrogen receptor (E47MER); test: Counterscreen: prevention of E47MER translocation; type: cell-based
# INS1 and INS2 genes = test: Insulin gene mRNA in MIN6 cells after prolonged fatty acid exposure; type: cell-based, murine; details: 0.08mM Oleate or 0.02mM Palmitate, 110 days
# HNF4α gene expression [3] = test: HNF4α mRNA expression in MIN6 cells; type: cell-based, murine; details: for effect of fatty acid on HNF4α gene in MIN6: 0.08mM Oleate or 0.02mM Palmitate, 110 days
# HNF4α gene expression [4] = test: HNF4α mRNA expression in T6PNE cells; type: cell-based, human
# PPARα = PPARα (Homo sapiens, UniProt Q07869); test: PPRE-luciferase reporter assay with PPARα co-transfection; type: cell-based
# PPARδ = PPARδ (Homo sapiens, UniProt Q03181); test: PPRE-luciferase reporter assay with PPARδ co-transfection; type: cell-based
# HNF4α gene expression [5] = test: HNF4α mRNA expression in HepG2 cells; type: cell-based; details: 48 hours
# Procedure, shortened: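 HNF4α mRNA in treated HepG2 cells measured by Q-PCR and normalized to 18S rRNA. Differences in expression assessed by Student's t-test.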
# Plasma stability = type: in vitro ADME; details: after 3 h
# [6] = system: E47 and PDX-1 binding to the human insulin promoter; test: ChIP of E47 and PDX-1 on the human insulin promoter in T6PNE cells; type: cell-based; details: 5μM, 48 hours
# Procedure, shortened: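 T6PNE cells were given 1μM tamoxifen plus DMSO or 5μM test compound for 48 hours. ChIP used anti-E47 and anti-PDX-1 antibodies, followed by Q-PCR with primers for the E-box and A-box elements of the insulin promoter. Treated and vehicle binding were compared by Student's t-test.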
# Plasma protein binding = type: in vitro ADME; details: after 4 h
# tumor cell lines = test: Toxicity to tumor cell lines versus cultured primary cells in vitro; type: cell-based
# Solubility = type: physicochemical
# [7] = Hepatic microsomal stability; type: in vitro ADME; details: after 1.25 h
# human insulin promoter = test: Human insulin promoter-GFP transgene assay in T6PNE cells; type: cell-based; details: for effect of reported HNF4α ligands on insulin promoter activity: 48 hours, 0.5 μM or 1 μM tamoxifen
# Procedure, shortened: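 T6PNE cells carry a lentiviral human insulin promoter–GFP transgene. Cells were treated for 48 hours; where stated, tamoxifen was 0.5 or 1 μM and fatty acids 0.12 mM. The green channel was imaged and percent GFP+ cells normalized to total cells per well.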
# Sequence of full-length HNF4α (P22449 whole entry): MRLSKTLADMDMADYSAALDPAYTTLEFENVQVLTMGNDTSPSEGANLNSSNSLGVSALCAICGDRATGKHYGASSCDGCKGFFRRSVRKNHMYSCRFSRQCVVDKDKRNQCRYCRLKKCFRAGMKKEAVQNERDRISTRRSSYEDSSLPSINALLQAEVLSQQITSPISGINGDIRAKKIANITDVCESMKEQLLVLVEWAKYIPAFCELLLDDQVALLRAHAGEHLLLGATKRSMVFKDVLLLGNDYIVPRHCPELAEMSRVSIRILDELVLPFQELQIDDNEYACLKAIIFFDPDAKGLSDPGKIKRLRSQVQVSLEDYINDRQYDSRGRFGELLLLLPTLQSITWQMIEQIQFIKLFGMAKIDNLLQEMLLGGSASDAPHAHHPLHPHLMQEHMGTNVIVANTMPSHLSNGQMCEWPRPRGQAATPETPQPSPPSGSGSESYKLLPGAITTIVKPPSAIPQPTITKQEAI
# Sequence of PPARδ (Q03181 whole entry, species assumed): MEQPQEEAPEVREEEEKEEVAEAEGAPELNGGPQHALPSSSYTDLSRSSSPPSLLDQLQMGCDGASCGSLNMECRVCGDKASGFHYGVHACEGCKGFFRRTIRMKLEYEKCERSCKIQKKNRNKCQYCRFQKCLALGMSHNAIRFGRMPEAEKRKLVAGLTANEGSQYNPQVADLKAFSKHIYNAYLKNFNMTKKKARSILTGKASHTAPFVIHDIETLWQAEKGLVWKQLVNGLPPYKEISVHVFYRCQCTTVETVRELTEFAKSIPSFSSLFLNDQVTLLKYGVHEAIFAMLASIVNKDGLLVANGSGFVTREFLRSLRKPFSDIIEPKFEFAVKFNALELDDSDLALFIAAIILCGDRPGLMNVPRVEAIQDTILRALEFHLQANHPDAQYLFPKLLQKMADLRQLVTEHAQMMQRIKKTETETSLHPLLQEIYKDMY
# Sequence of PPARα (Q07869 whole entry, species assumed): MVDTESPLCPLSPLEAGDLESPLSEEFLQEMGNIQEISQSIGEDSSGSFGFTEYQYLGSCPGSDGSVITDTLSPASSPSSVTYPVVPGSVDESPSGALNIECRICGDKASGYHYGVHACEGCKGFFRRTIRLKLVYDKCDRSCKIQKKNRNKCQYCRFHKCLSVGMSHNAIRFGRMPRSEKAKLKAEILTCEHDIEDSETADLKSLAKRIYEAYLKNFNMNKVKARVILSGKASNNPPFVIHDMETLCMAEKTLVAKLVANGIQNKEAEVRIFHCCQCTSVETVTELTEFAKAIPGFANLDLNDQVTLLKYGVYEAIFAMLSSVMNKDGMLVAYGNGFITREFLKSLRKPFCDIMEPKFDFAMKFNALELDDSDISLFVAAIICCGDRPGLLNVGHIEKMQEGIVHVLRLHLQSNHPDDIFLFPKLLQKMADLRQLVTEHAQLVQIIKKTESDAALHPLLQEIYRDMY
compound,measurement,setting,value
"CCCCCS(=O)(=O)NC(=O)c1ccc2nc(C)n(Cc3ccc(Cl)cc3Cl)c2c1 [FK614, reference compound]",activity as PPARγ agonist,PPARγ,had activity as PPARγ agonists
same,effect on HNF4α DNA binding,HNF4α DNA binding,inactive
same,Hill coefficient of binding,full-length HNF4α,0.6 ± 0.1
same,effect on Kip2 expression,p57Kip2 expression,no effect
same,effect on endogenous insulin expression / insulin promoter activity,[1],no effect
same,effect on HNF4α protease sensitivity (DARTS),HNF4α,no effect
O=[N+]([O-])c1ccc2nc(-c3ccco3)[nH]c2c1 [compound 5816458],estrogenic antagonism / tamoxifen-like activity (E47MER translocation),[2],estrogenic antagonists
"CCCCCCCCCCCCCCCC(=O)O [palmitate, reference compound]",effect on INS2 gene in MIN6,INS1 and INS2 genes,inhibited
same,effect of fatty acid on HNF4α gene in MIN6,HNF4α gene expression [3],inhibited
same,effect of fatty acid on insulin gene expression (quantitative RT-PCR),[1],dose-dependent decrease
same,effect of fatty acid on HNF4α mRNA levels in T6PNE,"HNF4α gene expression [4]; 48 hour treatment, with tamoxifen",significantly inhibited
"CCCCCCCC/C=C\CCCCCCCC(=O)O [oleate, reference compound]",effect on INS2 gene in MIN6,INS1 and INS2 genes,inhibited
same,effect of fatty acid on HNF4α gene in MIN6,HNF4α gene expression [3],inhibited
"Cc1nc2ccccc2n1S(=O)(=O)c1cc([N+](=O)[O-])ccc1Cl [BIM5078, 1-(2′-chloro-5′-nitrobenzenesulfonyl)-2-methylbenzimidazole]",luciferase activity with PPARα co-transfected,PPARα,no change in luciferase activity
same,PPRE activation enhanced by co-transfection with PPARγ expression vector,PPARγ,~4 fold
same,activity as PPARγ agonist,PPARγ,had activity as PPARγ agonists
same,PPRE activation,PPARγ; without PPARγ expression vector,2 fold
same,luciferase activity with PPARδ co-transfected,PPARδ,no change in luciferase activity
same,effect on HNF4α expression in HepG2,HNF4α gene expression [5],potently repressed
same,"plasma stability, remaining",Plasma stability,8%
same,association of E47 with the distal (E2) E-box of the insulin promoter,[6],significantly decreased
same,"association of PDX-1 at A-boxes (A1, A3, A5) of the insulin promoter",[6],significantly decreased
same,effect on HNF4α DNA binding,HNF4α DNA binding,active but less potent
same,Hill coefficient of binding,full-length HNF4α,0.9 ± 0.3
same,"binding to plasma proteins, bound",Plasma protein binding,98%
same,effect on HNF4α expression in MIN6,HNF4α gene expression [3]; 5 hours,potently repressed
same,toxicity to tumor cell lines in vitro,tumor cell lines,toxic
same,effect on Kip2 expression,p57Kip2 expression,potently decreased
same,solubility at 18 h,Solubility,0.17 µg/mL
same,IC50,"[1]; Homo sapiens, 48 h, read-out: IC50, inhibition of endogenous insulin expression",930 nM
same,effect on endogenous insulin expression / insulin promoter activity,[1],had activity
same,effect on HNF4α expression in T6PNE,HNF4α gene expression [4]; 48 hours,potently repressed
same,effect on HNF4α protease sensitivity (DARTS),HNF4α,induced altered HNF4α protease sensitivity
same,estrogenic antagonism / tamoxifen-like activity (E47MER translocation),[2],passed the counterscreen
same,"microsomal stability, remaining",[7],32%
Cc1nc2ccccc2n1Cc1cc([N+](=O)[O-])ccc1O [BI6018],activity in the insulin promoter assay,human insulin promoter,inactive
same,effect on HNF4α DNA binding,HNF4α DNA binding,inactive
same,effect on HNF4α protease sensitivity (DARTS),HNF4α,no effect
CCCCC/C=C\C/C=C\CCCCCCCC(=O)O [linoleic acid],effect of fatty acid on insulin gene expression (quantitative RT-PCR),[1],inhibited
CCCC(=O)O [butyric],effect of fatty acid on insulin gene expression (quantitative RT-PCR),[1],did not have an effect
3-methyl-2-nitronaphthofuran [Compound 5],effect of reported HNF4α ligands on insulin promoter activity,human insulin promoter,none of these compounds had consistent and robust effects
CC(=O)O [acetic],effect of fatty acid on insulin gene expression (quantitative RT-PCR),[1],did not have an effect
"CC(C)(CCCCCCCCCCC(C)(C)CC(=O)O)CC(=O)O [Medica-16, 3,3,14,14-tetramethylhexadecanedioic acid]",effect of reported HNF4α ligands on insulin promoter activity,human insulin promoter,none of these compounds had consistent and robust effects
